The results in this text go back to ChEMBL document CHEMBL4052600 (J Med Chem, 2017).

The target of test [1] is Phosphatidylinositol 4,5-bisphosphate 3-kinase catalytic subunit gamma isoform (Homo sapiens, UniProt P48736). Put plainly: Inhibition of PI3Kgamma (unknown origin) using PIP2 as substrate preincubated for 15 mins followed by substrate addition measured after 60 mins in presence of ATP by HTRF method. (In general: In TR-FRET formats the signal depends on donor and acceptor labels being close together.)
Phosphatidylinositol 4,5-bisphosphate 3-kinase catalytic subunit gamma isoform, sequence (P48736 whole entry, canonical isoform): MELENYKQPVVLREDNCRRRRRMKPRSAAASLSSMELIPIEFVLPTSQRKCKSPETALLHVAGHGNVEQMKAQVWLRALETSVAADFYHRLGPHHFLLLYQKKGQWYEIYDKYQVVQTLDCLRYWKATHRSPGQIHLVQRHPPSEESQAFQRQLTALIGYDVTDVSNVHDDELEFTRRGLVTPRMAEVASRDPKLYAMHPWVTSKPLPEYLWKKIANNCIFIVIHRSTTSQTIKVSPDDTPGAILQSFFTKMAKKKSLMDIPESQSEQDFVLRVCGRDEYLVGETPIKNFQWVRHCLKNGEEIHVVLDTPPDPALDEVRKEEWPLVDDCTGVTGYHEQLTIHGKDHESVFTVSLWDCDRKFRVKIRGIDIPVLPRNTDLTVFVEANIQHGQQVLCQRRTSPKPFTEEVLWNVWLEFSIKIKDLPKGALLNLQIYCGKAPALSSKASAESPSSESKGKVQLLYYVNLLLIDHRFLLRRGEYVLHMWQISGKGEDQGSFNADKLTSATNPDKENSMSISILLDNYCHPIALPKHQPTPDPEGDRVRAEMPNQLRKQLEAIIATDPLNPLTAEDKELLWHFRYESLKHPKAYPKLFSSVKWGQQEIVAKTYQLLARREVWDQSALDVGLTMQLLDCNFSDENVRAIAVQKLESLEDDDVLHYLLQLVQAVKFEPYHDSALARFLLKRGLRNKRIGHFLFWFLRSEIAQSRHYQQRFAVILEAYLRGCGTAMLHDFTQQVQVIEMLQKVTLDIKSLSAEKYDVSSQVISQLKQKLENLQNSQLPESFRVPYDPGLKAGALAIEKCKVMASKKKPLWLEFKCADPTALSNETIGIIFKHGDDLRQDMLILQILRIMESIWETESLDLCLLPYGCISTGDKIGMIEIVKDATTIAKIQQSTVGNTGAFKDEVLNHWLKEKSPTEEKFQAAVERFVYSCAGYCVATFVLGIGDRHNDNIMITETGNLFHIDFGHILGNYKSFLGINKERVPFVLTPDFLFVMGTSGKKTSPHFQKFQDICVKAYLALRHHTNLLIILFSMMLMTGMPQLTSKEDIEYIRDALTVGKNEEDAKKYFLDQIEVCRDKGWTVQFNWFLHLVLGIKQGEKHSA

The target of test [2] is T1, Phosphatidylinositol 4,5-bisphosphate 3-kinase catalytic subunit delta isoform (Homo sapiens, UniProt O00329).
T1 sequence (O00329 whole entry): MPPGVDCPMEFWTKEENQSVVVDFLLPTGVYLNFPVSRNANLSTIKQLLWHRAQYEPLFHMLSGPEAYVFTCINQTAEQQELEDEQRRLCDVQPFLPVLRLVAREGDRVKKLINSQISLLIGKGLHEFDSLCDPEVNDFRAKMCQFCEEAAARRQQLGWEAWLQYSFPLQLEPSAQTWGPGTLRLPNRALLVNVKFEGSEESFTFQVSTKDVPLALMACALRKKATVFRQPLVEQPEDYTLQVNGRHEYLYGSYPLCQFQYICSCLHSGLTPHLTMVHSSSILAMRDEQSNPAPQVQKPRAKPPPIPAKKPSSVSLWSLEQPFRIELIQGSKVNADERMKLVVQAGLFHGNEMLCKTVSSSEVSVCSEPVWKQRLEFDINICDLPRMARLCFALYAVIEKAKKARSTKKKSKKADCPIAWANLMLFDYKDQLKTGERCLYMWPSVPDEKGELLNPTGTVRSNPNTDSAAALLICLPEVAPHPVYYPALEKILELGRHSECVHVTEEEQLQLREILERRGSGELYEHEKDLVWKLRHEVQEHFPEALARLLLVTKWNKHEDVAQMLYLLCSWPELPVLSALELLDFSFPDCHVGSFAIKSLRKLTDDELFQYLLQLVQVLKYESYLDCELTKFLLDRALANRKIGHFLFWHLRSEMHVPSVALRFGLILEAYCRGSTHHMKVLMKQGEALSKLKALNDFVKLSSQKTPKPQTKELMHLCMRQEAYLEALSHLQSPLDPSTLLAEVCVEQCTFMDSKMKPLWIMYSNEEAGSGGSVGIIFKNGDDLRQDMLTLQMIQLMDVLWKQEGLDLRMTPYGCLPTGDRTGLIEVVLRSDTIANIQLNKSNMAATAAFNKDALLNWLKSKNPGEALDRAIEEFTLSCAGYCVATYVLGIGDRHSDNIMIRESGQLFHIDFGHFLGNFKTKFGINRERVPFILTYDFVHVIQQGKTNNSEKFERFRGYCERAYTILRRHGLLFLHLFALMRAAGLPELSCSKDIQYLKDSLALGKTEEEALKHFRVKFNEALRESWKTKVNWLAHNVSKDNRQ
Put plainly: Inhibition of PI3Kdelta (unknown origin) using PIP2 as substrate preincubated for 15 mins followed by substrate addition measured after 60 mins in presence of ATP by HTRF method. The gist of the method:
(§1)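 For PI3Kδ, substrate concentration limits measurable potency to about pIC50 9.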

The target in test [3] is Phosphatidylinositol 4,5-bisphosphate 3-kinase catalytic subunit beta isoform (Homo sapiens, UniProt P42338). The test can be described thus: Inhibition of PI3Kbeta (unknown origin) using PIP2 as substrate preincubated for 15 mins followed by substrate addition measured after 60 mins in presence of ATP by HTRF method.
Phosphatidylinositol 4,5-bisphosphate 3-kinase catalytic subunit beta isoform, sequence (P42338 whole entry, canonical isoform): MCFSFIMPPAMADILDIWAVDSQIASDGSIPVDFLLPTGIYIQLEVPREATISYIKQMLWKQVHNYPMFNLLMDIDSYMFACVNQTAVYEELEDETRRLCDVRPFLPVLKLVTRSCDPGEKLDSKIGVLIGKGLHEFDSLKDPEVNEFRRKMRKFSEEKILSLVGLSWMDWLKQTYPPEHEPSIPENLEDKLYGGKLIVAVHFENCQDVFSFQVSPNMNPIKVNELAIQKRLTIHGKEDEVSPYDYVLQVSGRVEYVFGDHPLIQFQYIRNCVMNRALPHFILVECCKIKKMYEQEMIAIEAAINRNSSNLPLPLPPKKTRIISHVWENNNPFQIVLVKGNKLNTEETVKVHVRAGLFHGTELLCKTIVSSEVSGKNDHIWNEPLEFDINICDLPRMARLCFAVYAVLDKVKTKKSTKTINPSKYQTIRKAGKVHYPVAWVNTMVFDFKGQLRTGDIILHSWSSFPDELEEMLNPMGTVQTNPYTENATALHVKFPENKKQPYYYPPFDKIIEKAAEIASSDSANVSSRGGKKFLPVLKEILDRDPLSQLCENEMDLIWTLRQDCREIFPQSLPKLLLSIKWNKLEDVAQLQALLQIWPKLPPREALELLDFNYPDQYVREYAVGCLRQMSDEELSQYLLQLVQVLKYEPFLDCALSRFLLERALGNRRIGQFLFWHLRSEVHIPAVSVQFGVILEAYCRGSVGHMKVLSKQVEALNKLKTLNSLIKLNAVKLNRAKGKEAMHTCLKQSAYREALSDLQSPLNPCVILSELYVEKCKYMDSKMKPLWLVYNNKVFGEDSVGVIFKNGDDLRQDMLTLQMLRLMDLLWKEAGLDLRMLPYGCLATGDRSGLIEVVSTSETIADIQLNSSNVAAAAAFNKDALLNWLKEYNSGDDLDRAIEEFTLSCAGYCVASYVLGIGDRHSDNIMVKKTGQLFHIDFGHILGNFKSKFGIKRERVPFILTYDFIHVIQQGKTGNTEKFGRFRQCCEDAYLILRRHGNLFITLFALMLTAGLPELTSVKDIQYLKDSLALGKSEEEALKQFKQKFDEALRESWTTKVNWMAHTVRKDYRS
Test [4] has as its target Phosphatidylinositol 4,5-bisphosphate 3-kinase catalytic subunit alpha isoform (Homo sapiens, UniProt P42336). Put plainly: Inhibition of PI3Kalpha (unknown origin) using PIP2 as substrate preincubated for 15 mins followed by substrate addition measured after 60 mins in presence of ATP by HTRF method. The gist of the method:
as §1

In test [5] the target is C-C chemokine receptor type 5 (Homo sapiens, UniProt P51681). The test can be described thus: Antagonist activity at human CCR5 expressed in HEK 293 Glosensor cells assessed as reduction in RANTES-induced intracellular calcium levels preincubated for 30 mins followed by RANTES addition measured at 2 secs time interval for 5 mins by Fluo-4-AM dye based fluorescence assay. It counts as functional, cell-based.
C-C chemokine receptor type 5, sequence (P51681 whole entry): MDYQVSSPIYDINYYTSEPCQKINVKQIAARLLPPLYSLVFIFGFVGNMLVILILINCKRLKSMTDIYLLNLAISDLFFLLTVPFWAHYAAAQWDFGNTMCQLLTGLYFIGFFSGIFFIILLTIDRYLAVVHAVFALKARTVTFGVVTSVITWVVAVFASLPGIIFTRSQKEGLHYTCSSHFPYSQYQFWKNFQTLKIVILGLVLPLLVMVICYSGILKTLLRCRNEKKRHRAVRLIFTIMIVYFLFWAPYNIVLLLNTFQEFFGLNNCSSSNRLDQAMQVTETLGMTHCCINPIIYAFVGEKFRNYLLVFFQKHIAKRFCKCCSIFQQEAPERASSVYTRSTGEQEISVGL

SMILES strings stand for the structures.

Phosphatidylinositol 4,5-bisphosphate 3-kinase catalytic subunit alpha isoform, sequence (P42336 whole entry, canonical isoform): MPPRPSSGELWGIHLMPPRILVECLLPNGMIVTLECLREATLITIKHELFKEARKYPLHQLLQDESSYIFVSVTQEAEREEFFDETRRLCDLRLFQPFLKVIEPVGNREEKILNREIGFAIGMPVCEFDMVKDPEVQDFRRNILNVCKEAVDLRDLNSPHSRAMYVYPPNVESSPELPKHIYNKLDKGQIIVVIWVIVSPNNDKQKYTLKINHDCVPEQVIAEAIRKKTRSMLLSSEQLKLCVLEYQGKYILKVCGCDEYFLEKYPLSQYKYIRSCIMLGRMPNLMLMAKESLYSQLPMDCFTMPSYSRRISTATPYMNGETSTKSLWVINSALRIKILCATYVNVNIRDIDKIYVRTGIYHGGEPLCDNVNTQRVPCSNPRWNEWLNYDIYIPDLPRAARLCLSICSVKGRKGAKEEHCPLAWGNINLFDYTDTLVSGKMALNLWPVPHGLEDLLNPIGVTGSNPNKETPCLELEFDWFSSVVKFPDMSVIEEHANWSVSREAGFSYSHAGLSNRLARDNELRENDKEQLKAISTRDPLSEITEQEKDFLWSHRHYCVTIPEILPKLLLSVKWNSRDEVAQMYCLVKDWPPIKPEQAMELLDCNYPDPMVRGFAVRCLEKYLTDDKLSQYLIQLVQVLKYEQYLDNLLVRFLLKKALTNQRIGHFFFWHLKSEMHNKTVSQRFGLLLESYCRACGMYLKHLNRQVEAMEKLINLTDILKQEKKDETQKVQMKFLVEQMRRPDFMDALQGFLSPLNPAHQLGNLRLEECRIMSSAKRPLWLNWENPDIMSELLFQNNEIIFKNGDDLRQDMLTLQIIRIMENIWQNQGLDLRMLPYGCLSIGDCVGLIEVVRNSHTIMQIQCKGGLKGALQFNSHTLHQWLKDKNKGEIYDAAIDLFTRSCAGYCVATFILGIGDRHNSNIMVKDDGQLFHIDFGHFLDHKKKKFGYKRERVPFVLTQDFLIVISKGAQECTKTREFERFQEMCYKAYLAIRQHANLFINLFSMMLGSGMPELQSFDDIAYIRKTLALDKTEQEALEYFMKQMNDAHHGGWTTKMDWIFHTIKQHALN

As a reminder, the IC50 is the point on the concentration scale where inhibition reaches its midpoint. As to `Cc1nncn1C1CCN(Cc2cc3nc(-c4cccc(O)c4)nc(N4CCOCC4)c3s2)CC1`, the IC50 in test [1] was 0.2 µM; in test [2] it was 0.00398 µM; in test [3] it was 0.158 µM; in test [4], 0.1 µM.
The matching figures for `Oc1cccc(-c2nc(N3CCOCC3)c3sc(CN4CCC(n5cnnc5C(F)(F)F)CC4)cc3n2)c1`: 0.158 µM, 0.00251 µM, 0.1 µM and 0.0631 µM.
Take `FC(F)(F)c1nncn1C1CCN(Cc2cc3nc(-c4cccc5[nH]ncc45)nc(N4CCOCC4)c3s2)CC1`: the IC50 is 0.794 µM in test [1], 0.02 µM in test [2], 1.26 µM in test [3] and 0.316 µM in test [4].
Consider `Cc1nncn1C1CCN(Cc2cc3nc(-c4cccc5[nH]ncc45)nc(N4CCOCC4)c3s2)CC1`, for which the IC50 is 1 µM in test [1], 0.01 µM in test [2], 1 µM in test [3] and 0.316 µM in test [4].
For `FC(F)(F)c1nncn1C1CCN(Cc2cc3nc(-c4cccc5[nH]ccc45)nc(N4CCOCC4)c3s2)CC1`, the half-maximal inhibitory concentration (IC50) is 3.16 µM in test [1], 0.02 µM in test [2], 0.794 µM in test [3] and 3.98 µM in test [4].
As for `Cc1nncn1C1CCN(Cc2cc3nc(-c4cccc5[nH]ccc45)nc(N4CCOCC4)c3s2)CC1`, the IC50 was 0.00398 µM in test [2], 0.398 µM in test [3] and 2 µM in test [4].
As usually defined, the Kd is the constant that tells how readily two partners part at equilibrium. With `Cc1nnc2n1[C@H]1CCN(CC[C@H](NC(=O)C3CCC(F)(F)CC3)c3ccccc3)C[C@H]1CC2` (racemic), the Kd in test [5] was 0.316 µM.
As for `Cc1nnc2n1[C@H]1CCN(Cc3cc4nc(-c5cccc6[nH]ccc56)nc(N5CCOCC5)c4s3)C[C@@H]1CC2` (relative stereo), the IC50 in test [1] is 0.794 µM; in test [2], 0.001 µM; in test [3], 0.316 µM; in test [4] it was 2 µM.
On to `FC(F)(F)c1nnc2n1[C@H]1CCN(Cc3cc4nc(-c5cccc6[nH]ccc56)nc(N5CCOCC5)c4s3)C[C@H]1CC2` (relative stereo), for which the IC50 in test [1] was 0.631 µM; in test [2] it was 0.000794 µM; in test [3], 0.1 µM; in test [4], 1.58 µM.
In the case of `Cc1nnc2n1[C@H]1CCN(Cc3cc4nc(-c5cccc6[nH]ncc56)nc(N5CCOCC5)c4s3)C[C@@H]1CC2` (relative stereo), the IC50 in test [1] is 0.316 µM; in test [2], 0.00398 µM; in test [3], 0.501 µM; in test [4], 0.158 µM.
The matching figures for `Oc1cccc(-c2nc(N3CCOCC3)c3sc(CN4CC[C@H]5[C@@H](CCc6nnc(C(F)(F)F)n65)C4)cc3n2)c1` (relative stereo): 0.2 µM, 0.001 µM, 0.0501 µM and 0.0316 µM.
In the case of `FC(F)(F)c1nnc2n1[C@H]1CCN(Cc3cc4nc(-c5cccc6[nH]ncc56)nc(N5CCOCC5)c4s3)C[C@H]1CC2` (relative stereo), the IC50 in test [1] is 0.794 µM; in test [2], 0.00251 µM; in test [3], 0.398 µM; in test [4], 0.316 µM.
Take `Cc1nnc2n1[C@H]1CCN(Cc3cc4nc(-c5cccc6[nH]ccc56)nc(N5CCOCC5)c4s3)C[C@H]1CC2` (relative stereo): the IC50 is 1.58 µM in test [1], 0.000794 µM in test [2], 0.316 µM in test [3] and 3.16 µM in test [4].
Regarding `Cc1nnc2n1[C@@H]1CCN(CC[C@H](NC(=O)C3CCC(F)(F)CC3)c3ccccc3)C[C@@H]1CC2` (relative stereo), the Kd in test [5] is 0.01 µM.
For `FC(F)(F)c1nnc2n1[C@H]1CCN(Cc3cc4nc(-c5cccc6[nH]ncc56)nc(N5CCOCC5)c4s3)C[C@@H]1CC2` (relative stereo), the IC50 in test [1] is 1 µM; in test [2], 0.00794 µM; in test [3] it was 0.631 µM; in test [4], 0.158 µM.
The matching figures for `Cc1nnc2n1[C@H]1CCN(Cc3cc4nc(-c5cccc(O)c5)nc(N5CCOCC5)c4s3)C[C@@H]1CC2` (relative stereo): 0.501 µM, 0.000794 µM, 0.126 µM and 0.1 µM.
As to `Oc1cccc(-c2nc(N3CCOCC3)c3sc(CN4CC[C@H]5[C@H](CCc6nnc(C(F)(F)F)n65)C4)cc3n2)c1` (relative stereo), the 50% inhibitory concentration (IC50) in test [1] was 0.158 µM; in test [2], 0.000631 µM; in test [3], 0.0501 µM; in test [4] it was 0.0631 µM.
On to `FC(F)(F)c1nnc2n1[C@H]1CCN(Cc3cc4nc(-c5cccc6[nH]ccc56)nc(N5CCOCC5)c4s3)C[C@@H]1CC2` (relative stereo), for which the IC50 in test [1] is 0.398 µM; in test [2] it was 0.00158 µM; in test [3] it was 0.158 µM; in test [4], 0.501 µM.
Regarding `Cc1nnc2n1[C@H]1CCN(Cc3cc4nc(-c5cccc6[nH]ncc56)nc(N5CCOCC5)c4s3)C[C@H]1CC2` (relative stereo), the IC50 was 1.26 µM in test [1], 0.00316 µM in test [2], 1.26 µM in test [3] and 1.58 µM in test [4].
